Data from ChEMBL document CHEMBL1687907, “Incorporation of a bioactive reverse-turn heterocycle into a peptide template using solid-phase synthesis to probe melanocortin receptor selectivity and ligand conformations by 2D 1H NMR” (J Med Chem, 2011).
Active and inactive are the calls of the source. The calls are words filed in the database; no cut-off is given here.

What was measured:
Type in all cases: functional, cell-based
Melanocortin receptor 3 = Melanocortin receptor 3 (Mus musculus, UniProt P33033); assay: Agonist activity at mouse melanocortin 3 receptor expressed in HEK293 cells after 48 hrs by cAMP based beta-galactosidase reporter gene assay
[1] = target: Melanocyte-stimulating hormone receptor (Mus musculus, UniProt Q01727); assay: Agonist activity at mouse melanocortin 1 receptor expressed in HEK293 cells after 48 hrs by cAMP based beta-galactosidase reporter gene assay
Melanocortin receptor 4 = Melanocortin receptor 4 (Mus musculus, UniProt P56450); assay: Agonist activity at mouse melanocortin 4 receptor expressed in HEK293 cells after 48 hrs by cAMP based beta-galactosidase reporter gene assay
Melanocortin receptor 5 = Melanocortin receptor 5 (Mus musculus, UniProt P41149); assay: Agonist activity at mouse melanocortin 5 receptor expressed in HEK293 cells after 48 hrs by cAMP based beta-galactosidase reporter gene assay
[2] = target: Melanocortin receptor 3 (Mus musculus) (UniProt P33033); assay: Agonist activity at mouse melanocortin 3 receptor expressed in HEK293 cells at 100 uM after 48 hrs by cAMP based beta-galactosidase reporter gene assay
Procedure, shortened: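 HEK-293 cells stably expressing mouse MC3R were CRE/β-galactosidase reporter transfected and stimulated 48 h later for 6 h in IBMX/BSA DMEM. Peptide concentrations reached 100 µM. ONPG read at OD405, normalized to protein and forskolin.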

Sequence of Melanocortin receptor 5 (P41149 whole entry): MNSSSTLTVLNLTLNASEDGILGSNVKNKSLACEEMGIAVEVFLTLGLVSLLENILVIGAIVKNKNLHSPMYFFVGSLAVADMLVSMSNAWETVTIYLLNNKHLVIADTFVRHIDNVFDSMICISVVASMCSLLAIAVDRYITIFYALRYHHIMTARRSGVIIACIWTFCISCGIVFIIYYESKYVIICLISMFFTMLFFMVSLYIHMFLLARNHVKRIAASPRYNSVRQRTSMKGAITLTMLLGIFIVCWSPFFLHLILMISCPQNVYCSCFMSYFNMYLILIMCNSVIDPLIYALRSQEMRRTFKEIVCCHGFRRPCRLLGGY
Sequence of Melanocortin receptor 3 (P33033 whole entry): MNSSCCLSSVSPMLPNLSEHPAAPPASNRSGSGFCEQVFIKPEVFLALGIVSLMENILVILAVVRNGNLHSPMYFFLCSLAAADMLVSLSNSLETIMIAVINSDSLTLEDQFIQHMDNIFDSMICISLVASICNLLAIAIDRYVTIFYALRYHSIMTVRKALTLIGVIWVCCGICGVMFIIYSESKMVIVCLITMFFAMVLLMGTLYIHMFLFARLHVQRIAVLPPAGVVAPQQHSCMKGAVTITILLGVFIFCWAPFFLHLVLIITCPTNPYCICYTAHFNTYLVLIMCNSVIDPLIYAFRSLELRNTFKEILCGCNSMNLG
Sequence of Melanocyte-stimulating hormone receptor (Q01727 whole entry): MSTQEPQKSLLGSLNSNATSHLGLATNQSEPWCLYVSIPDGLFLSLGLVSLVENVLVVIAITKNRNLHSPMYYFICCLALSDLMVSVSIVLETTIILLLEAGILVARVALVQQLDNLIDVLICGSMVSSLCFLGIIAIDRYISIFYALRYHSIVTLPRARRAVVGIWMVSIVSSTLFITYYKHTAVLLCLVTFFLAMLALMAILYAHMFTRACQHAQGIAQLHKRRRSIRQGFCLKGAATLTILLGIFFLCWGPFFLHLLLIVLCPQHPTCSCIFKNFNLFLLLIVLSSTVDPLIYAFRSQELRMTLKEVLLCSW
Sequence of Melanocortin receptor 4 (P56450 whole entry): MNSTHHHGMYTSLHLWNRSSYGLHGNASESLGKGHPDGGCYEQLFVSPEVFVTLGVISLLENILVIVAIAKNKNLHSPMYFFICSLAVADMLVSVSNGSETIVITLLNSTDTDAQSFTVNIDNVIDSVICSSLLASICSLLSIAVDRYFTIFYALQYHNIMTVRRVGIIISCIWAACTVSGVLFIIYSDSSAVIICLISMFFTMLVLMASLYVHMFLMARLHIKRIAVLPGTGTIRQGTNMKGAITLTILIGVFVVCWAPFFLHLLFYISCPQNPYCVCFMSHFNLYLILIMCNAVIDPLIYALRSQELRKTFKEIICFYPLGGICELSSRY
Sequence of Melanocortin receptor 3 (Mus musculus) (P33033 whole entry): as the sequence (P33033 whole entry) above

Row | Structure (SMILES) | EC50 (Melanocortin receptor 3) [nM] | EC50 [1] [nM] | EC50 (Melanocortin receptor 4) [nM] | EC50 (Melanocortin receptor 5) [nM] | Activity [2]
1 | C[C@@H]1NC(=O)[C@H](CC(N)=O)NC(=O)[C@H](Cc2c[nH]c3ccccc23)N2C[C@H](CCCN=C(N)N)NC(=O)[C@H](CSCC2=O)NC(=O)[C@@H](Cc2ccccc2)NC(=O)[C@H](Cc2cnc[nH]2)NC(=O)[C@@H](NC(=O)[C@@H](N)Cc2ccc(O)cc2)CSSC[C@@H](C(=O)N[C@@H](Cc2ccc(O)cc2)C(N)=O)NC(=O)[C@H](Cc2ccccc2)NC1=O | 495 | 33 | 85 | 72 | 
2 | CC(=O)N[C@@H](Cc1cnc[nH]1)C(=O)N[C@H](Cc1ccccc1)C(=O)N[C@@H]1CSCC(=O)N([C@@H](Cc2c[nH]c3ccccc23)C(N)=O)C[C@H](CCCN=C(N)N)NC1=O | 7600 | 164 | 650 | 335 | 
3 | C[C@@H]1NC(=O)[C@H](CC(N)=O)NC(=O)[C@H](Cc2c[nH]c3ccccc23)NC(=O)[C@H](CCCN=C(N)N)NC(=O)[C@@H](Cc2ccccc2)NC(=O)[C@H](Cc2cnc[nH]2)NC(=O)[C@@H](NC(=O)[C@@H](N)Cc2ccc(O)cc2)CSSC[C@@H](C(=O)N[C@@H](Cc2ccc(O)cc2)C(N)=O)NC(=O)[C@H](Cc2ccccc2)NC1=O | 2 | 0.35 | 0.27 | 2.3 | 
4 | C[C@@H]1NC(=O)[C@H](CC(N)=O)NC(=O)[C@H](Cc2c[nH]c3ccccc23)NC(=O)[C@H](CCCNC(=N)N)N2C[C@@H](Cc3ccccc3)NC(=O)[C@@H](CSCC2=O)NC(=O)[C@H](Cc2cnc[nH]2)NC(=O)[C@@H](NC(=O)[C@@H](N)Cc2ccc(O)cc2)CSSC[C@@H](C(=O)N[C@@H](Cc2ccc(O)cc2)C(N)=O)NC(=O)[C@H](Cc2ccccc2)NC1=O |  |  | 3210 |  | 
5 | C[C@@H]1NC(=O)[C@H](CC(N)=O)NC(=O)[C@H](Cc2c[nH]c3ccccc23)NC(=O)[C@H](CCCNC(=N)N)N2C[C@@H](Cc3ccccc3)NC(=O)[C@H](CSCC2=O)NC(=O)[C@H](Cc2cnc[nH]2)NC(=O)[C@@H](NC(=O)[C@@H](N)Cc2ccc(O)cc2)CSSC[C@@H](C(=O)N[C@@H](Cc2ccc(O)cc2)C(N)=O)NC(=O)[C@H](Cc2ccccc2)NC1=O |  |  |  |  | inactive
6 | C[C@@H]1NC(=O)[C@H](CC(N)=O)NC(=O)[C@H](Cc2c[nH]c3ccccc23)NC(=O)[C@H](CCCNC(=N)N)NC(=O)[C@@H](Cc2ccccc2)N2C[C@H](Cc3cnc[nH]3)NC(=O)[C@@H](CSCC2=O)NC(=O)[C@@H](NC(=O)[C@@H](N)Cc2ccc(O)cc2)CSSC[C@@H](C(=O)N[C@@H](Cc2ccc(O)cc2)C(N)=O)NC(=O)[C@H](Cc2ccccc2)NC1=O |  |  |  |  | inactive
